Data reported in ChEMBL document CHEMBL4689842, “EUbOPEN Chemogenomics Library wave 1” (2021).

System: Fibroblast
Assay: Multiplex assay against human fibroblast
Type: toxicity, cell-based
Outline: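 Live cells carried four stains from seeding: Hoechst33342, BioTracker Green Microtubule Cytoskeleton Dye, MitoTracker Red and Annexin V Alexa Fluor 680. They were imaged on a CQ1 microscope at 37°C and 5% CO2 after compound addition. Using CellPathfinder machine-learning gating, cells were split into Hoechst high-intensity objects or normal cells, normal cells into healthy, pyknosed or fragmented nuclei, and pyknosed cells into mitotic or apoptotic; tubulin, mitochondrial-mass and membrane-permeability phenotypes are per cents of healthy-nucleus cells.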

[1] = 12 h, 1 µM, compound concentration 1 uM, replicate 1
[2] = 12 h, 1 µM, compound concentration 1 uM, replicate 2
[3] = 12 h, 10 µM, compound concentration 10 uM, replicate 1
[4] = 12 h, 10 µM, compound concentration 10 uM, replicate 2
[5] = 24 h, 1 µM, compound concentration 1 uM, replicate 1
[6] = 24 h, 1 µM, compound concentration 1 uM, replicate 2
[7] = 24 h, 10 µM, compound concentration 10 uM, replicate 1
[8] = 24 h, 10 µM, compound concentration 10 uM, replicate 2

CCCS(=O)(=O)Nc1ccc(F)c(C(=O)c2c[nH]c3ncc(Cl)cc23)c1F [PLX-4720]
Population Apoptotic (%) [1]: 55%
Population Fragmented Nuclei (%) [1]: 20%
Population Healthy Nuclei (%) [1]: 62%
Population Hoechst High Intensity Objects (%) [1]: 10%
Population Membrane Permeable-Phenotype (%) [1]: 5%
Population Mitochondria Different-Phenotype (%) [1]: 6%
Population Mitotic Cells (%) [1]: 44%
Population Normal (%) [1]: 89%
Population Pyknosed Nuclei (%) [1]: 17%
Population Tubulin-Different-Phenotype (%) [1]: 14%
Total Cell Count [1]: 234
Population Apoptotic (%) [2]: 28%
Population Fragmented Nuclei (%) [2]: 56%
Population Healthy Nuclei (%) [2]: 31%
Population Hoechst High Intensity Objects (%) [2]: 29%
Population Membrane Permeable-Phenotype (%) [2]: 22%
Population Mitochondria Different-Phenotype (%) [2]: 11%
Population Mitotic Cells (%) [2]: 71%
Population Normal (%) [2]: 70%
Population Pyknosed Nuclei (%) [2]: 12%
Population Tubulin-Different-Phenotype (%) [2]: 27%
Total Cell Count [2]: 81
Population Apoptotic (%) [3]: 65%
Population Fragmented Nuclei (%) [3]: 23%
Population Healthy Nuclei (%) [3]: 63%
Population Hoechst High Intensity Objects (%) [3]: 13%
Population Membrane Permeable-Phenotype (%) [3]: 3%
Population Mitotic Cells (%) [3]: 34%
Population Normal (%) [3]: 86%
Population Pyknosed Nuclei (%) [3]: 13%
Population Tubulin-Different-Phenotype (%) [3]: 5%
Total Cell Count [3]: 254
Population Apoptotic (%) [4]: 60%
Population Fragmented Nuclei (%) [4]: 65%
Population Healthy Nuclei (%) [4]: 26%
Population Hoechst High Intensity Objects (%) [4]: 36%
Population Membrane Permeable-Phenotype (%) [4]: 6%
Population Mitochondria Different-Phenotype (%) [4]: 6%
Population Mitotic Cells (%) [4]: 40%
Population Normal (%) [4]: 63%
Population Pyknosed Nuclei (%) [4]: 8%
Population Tubulin-Different-Phenotype (%) [4]: 0%
Total Cell Count [4]: 95
Population Apoptotic (%) [5]: 53%
Population Fragmented Nuclei (%) [5]: 25%
Population Healthy Nuclei (%) [5]: 61%
Population Hoechst High Intensity Objects (%) [5]: 11%
Population Membrane Permeable-Phenotype (%) [5]: 7%
Population Mitochondria Different-Phenotype (%) [5]: 10%
Population Mitotic Cells (%) [5]: 46%
Population Normal (%) [5]: 88%
Population Pyknosed Nuclei (%) [5]: 12%
Population Tubulin-Different-Phenotype (%) [5]: 22%
Total Cell Count [5]: 249
Population Apoptotic (%) [6]: 25%
Population Fragmented Nuclei (%) [6]: 47%
Population Healthy Nuclei (%) [6]: 34%
Population Hoechst High Intensity Objects (%) [6]: 40%
Population Membrane Permeable-Phenotype (%) [6]: 13%
Population Mitochondria Different-Phenotype (%) [6]: 6%
Population Mitotic Cells (%) [6]: 75%
Population Normal (%) [6]: 59%
Population Pyknosed Nuclei (%) [6]: 18%
Population Tubulin-Different-Phenotype (%) [6]: 13%
Total Cell Count [6]: 74
Population Apoptotic (%) [7]: 70%
Population Fragmented Nuclei (%) [7]: 23%
Population Healthy Nuclei (%) [7]: 63%
Population Hoechst High Intensity Objects (%) [7]: 18%
Population Membrane Permeable-Phenotype (%) [7]: 3%
Population Mitochondria Different-Phenotype (%) [7]: 4%
Population Mitotic Cells (%) [7]: 29%
Population Normal (%) [7]: 81%
Population Pyknosed Nuclei (%) [7]: 12%
Population Tubulin-Different-Phenotype (%) [7]: 1%
Total Cell Count [7]: 271
Population Apoptotic (%) [8]: 50%
Population Fragmented Nuclei (%) [8]: 64%
Population Healthy Nuclei (%) [8]: 29%
Population Hoechst High Intensity Objects (%) [8]: 31%
Population Membrane Permeable-Phenotype (%) [8]: 10%
Population Mitochondria Different-Phenotype (%) [8]: 10%
Population Mitotic Cells (%) [8]: 50%
Population Normal (%) [8]: 68%
Population Pyknosed Nuclei (%) [8]: 5%
Population Tubulin-Different-Phenotype (%) [8]: 10%
Total Cell Count [8]: 98
